Measurements taken from ChEMBL document CHEMBL3425404, “Structure-activity relationship in a purine-scaffold compound series with selectivity for the endoplasmic reticulum Hsp90 paralog Grp94” (J Med Chem, 2015).
pKd: −log10 of the molar value. The source made the active and inactive calls. The calls are words filed in the database; no cut-off is given here.

Assays:
[1] = target: Heat shock protein HSP90 (Homo sapiens) (UniProt P07900+P08238); assay: Inhibition of HSP90 in human SKBR3 cells assessed as induction of HSP70 activity at 1 to 25 uM after 24 hrs by Western blot analysis; format: cell-based; conditions: SK-BR-3
How it was run: (§1)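 SKBr3 cells were treated 24 h with DMSO vehicle or compound, then lysed in RIPA with protease inhibitors. Lysate (5−50 μg) was run on SDS−PAGE and immunoblotted for HER2 or Hsp70, with β-actin as loading control. Detection was by HRP secondary and ECL, with densitometry. Blots are representative of triplicate experiments.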

Nucleic Acid = assay: Ratio of drug level in tumor to heart in nu/nu athymic mouse xenografted with human MDA-MB-468 cells at 75 mg/kg, ip measured at 24 hrs by LC-MS/MS analysis; format: ADME, organism-based; parameters: dose 75 mg/kg, route intraperitoneal; conditions: in vivo
How it was run: (§2)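 Mice bearing subcutaneous MDA-MB-468 breast tumors (1 × 10^7 cells in right flank) got a single 75 mg/kg ip dose, n = 4 per time point. They were sacrificed at 2 and 24 h. Drug in tumor, tissues and plasma was quantified by LC−MS/MS, and tumor-to-tissue or tumor-to-plasma ratios were computed. Mean ± error.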

RAW264.7 = assay: Inhibition of HSP90 in mouse RAW264.7 cells assessed as inhibition of LPS-induced TNFalpha production at 2 to 16 uM after 18 hrs by ELISA; format: cell-based
Homo sapiens [2] = organism: Homo sapiens; assay: Selectivity ratio of IC50 for recombinant Trap1 (unknown origin) to IC50 for recombinant Grp94 (unknown origin)
Mus musculus = assay: Acute toxicity in nu/nu athymic mouse xenografted with human MDA-MB-468 cells at 150 mg/kg, ip; format: organism-based; parameters: dose 150 mg/kg, route intraperitoneal; conditions: in vivo
How it was run: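 MDA-MB-468 cells (1 × 10^7) were implanted sc in the right flank and allowed to grow. Tumour-bearing mice (n = 4) received 75 or 150 mg/kg ip and were followed for acute toxicity. Augmentin was given in the drinking water during therapy.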

[3] = Ratio of drug level in tumor to plasma in nu/nu athymic mouse xenografted with human MDA-MB-468 cells at 75 mg/kg, ip measured at 24 hrs by LC-MS/MS analysis; format: ADME, organism-based; parameters: dose 75 mg/kg, route intraperitoneal; how it was run: as §2
[4] = Plasma concentration in nu/nu athymic mouse xenografted with human MDA-MB-468 cells at 75 mg/kg, ip measured at 2 hrs by LC-MS/MS analysis; format: ADME, organism-based; parameters: dose 75 mg/kg, route intraperitoneal; how it was run: as §2
[5] = target: Endoplasmin (Homo sapiens) (UniProt P14625); assay: Inhibition of Grp94 in human SKBR3 cells overexpressing HER2 assessed as degradation of HER2 at 1 to 25 uM after 24 hrs by Western blot analysis; format: cell-based; conditions: SK-BR-3; how it was run: as §1
[6] = target: Endoplasmin (Homo sapiens) (UniProt P14625); assay: Inhibition of Grp94 in HEK293T cells assessed as downregulation of TLR9 protein expression in post ER compartment after 24 hrs by confocal microscopic analysis; format: cell-based; conditions: HEK-293T
How it was run: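 HEK293T cells were transfected with HA-tagged human TLR9 and split onto chamber slides 24 h later. They were then treated 24 h at varying concentrations. Cells were fixed in 4% paraformaldehyde, permeabilized with Triton X-100 and blocked in 3% BSA. They were stained with anti-HA then Cy3 secondary, with DAPI. Imaging was by confocal microscopy, and fluorescence intensity was normalized to cell number.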

[7] = Oral bioavailability in B6D2F1 mouse at 10 mg/kg by LC-MS/MS analysis; format: ADME, organism-based; conditions: in vivo
How it was run: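 Male B6D2F1 mice (n = 2 per time point, 20 total) got a single 10 mg/kg iv or oral dose in 30% captisol, 5 mM citrate pH 4.2. Plasma levels at sacrifice times were measured by LC−MS/MS, converted to molar assuming 1 g = 1 mL, and plotted versus time. Oral F was derived.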

[8] = Drug uptake in tumor of nu/nu athymic mouse xenografted with human MDA-MB-468 cells at 75 mg/kg, ip measured at 2 hrs by LC-MS/MS analysis; format: ADME, organism-based; parameters: dose 75 mg/kg, route intraperitoneal; conditions: read-out: Drug uptake; how it was run: as §2
[9] = target: Endoplasmin (Mus musculus) (UniProt P08113); assay: Inhibition of Grp94 in mouse RAW264.7 cells assessed as inhibition of CpG-induced TNFalpha production after 18 hrs by ELISA; format: cell-based
[10] = target: Endoplasmin (Mus musculus) (UniProt P08113); assay: Inhibition of Grp94 in mouse differentiated C2C12 cells assessed as inhibition of IGF-2 secretion after 24 hrs by ELISA; format: cell-based
How it was run: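 C2C12 mouse myoblasts were shifted to differentiation medium (DMEM, 2% horse serum) and treated 24 h with compounds. Medium was captured overnight at 4 °C on anti-IGF-II ELISA plates and detected with biotinylated antibody, HRP-streptavidin and TMB. A450 was read, and IGF-II was quantified against a recombinant IGF-II standard curve.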

Homo sapiens [11] = organism: Homo sapiens; assay: Selectivity ratio of IC50 for recombinant Hsp90beta (unknown origin) to IC50 for recombinant Grp94 (unknown origin)
Endoplasmin = Endoplasmin (Canis lupus familiaris, UniProt P41148); assay: Binding affinity to canine full-length His-tagged GRP94 (28 to 754 residues lacking 287 to 327 residues) expressed in Escherichia coli by tryptophan fluorescence assay
[12] = Binding affinity to full length yeast His-tagged Hsp90 (1 to 709) overexpressed in Escherichia coli BL21 Star (DE3) by tryptophan fluorescence assay; parameters: species or system Saccharomyces cerevisiae

Endoplasmin (Mus musculus), sequence (P08113 whole entry): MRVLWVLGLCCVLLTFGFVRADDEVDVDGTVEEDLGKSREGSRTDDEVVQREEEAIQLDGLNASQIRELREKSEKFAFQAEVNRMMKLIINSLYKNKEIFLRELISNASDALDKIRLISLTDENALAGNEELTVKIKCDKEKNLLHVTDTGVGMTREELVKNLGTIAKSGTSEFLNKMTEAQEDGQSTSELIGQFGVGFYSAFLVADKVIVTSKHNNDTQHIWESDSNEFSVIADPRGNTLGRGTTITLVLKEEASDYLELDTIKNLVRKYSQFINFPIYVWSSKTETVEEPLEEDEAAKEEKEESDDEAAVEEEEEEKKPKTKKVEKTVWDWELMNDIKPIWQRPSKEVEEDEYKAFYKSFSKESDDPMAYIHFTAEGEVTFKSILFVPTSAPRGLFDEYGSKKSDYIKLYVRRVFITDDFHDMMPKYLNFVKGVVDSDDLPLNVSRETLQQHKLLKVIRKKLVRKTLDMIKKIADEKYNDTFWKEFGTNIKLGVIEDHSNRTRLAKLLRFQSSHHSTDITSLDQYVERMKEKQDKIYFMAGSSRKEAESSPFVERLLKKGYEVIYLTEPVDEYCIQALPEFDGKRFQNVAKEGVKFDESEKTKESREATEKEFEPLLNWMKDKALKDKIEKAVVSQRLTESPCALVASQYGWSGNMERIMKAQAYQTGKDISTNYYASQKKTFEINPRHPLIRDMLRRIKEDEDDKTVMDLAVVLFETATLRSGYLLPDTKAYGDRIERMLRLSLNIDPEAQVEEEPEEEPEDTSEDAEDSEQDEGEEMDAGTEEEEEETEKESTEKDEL
Endoplasmin (Homo sapiens), sequence (P14625 whole entry): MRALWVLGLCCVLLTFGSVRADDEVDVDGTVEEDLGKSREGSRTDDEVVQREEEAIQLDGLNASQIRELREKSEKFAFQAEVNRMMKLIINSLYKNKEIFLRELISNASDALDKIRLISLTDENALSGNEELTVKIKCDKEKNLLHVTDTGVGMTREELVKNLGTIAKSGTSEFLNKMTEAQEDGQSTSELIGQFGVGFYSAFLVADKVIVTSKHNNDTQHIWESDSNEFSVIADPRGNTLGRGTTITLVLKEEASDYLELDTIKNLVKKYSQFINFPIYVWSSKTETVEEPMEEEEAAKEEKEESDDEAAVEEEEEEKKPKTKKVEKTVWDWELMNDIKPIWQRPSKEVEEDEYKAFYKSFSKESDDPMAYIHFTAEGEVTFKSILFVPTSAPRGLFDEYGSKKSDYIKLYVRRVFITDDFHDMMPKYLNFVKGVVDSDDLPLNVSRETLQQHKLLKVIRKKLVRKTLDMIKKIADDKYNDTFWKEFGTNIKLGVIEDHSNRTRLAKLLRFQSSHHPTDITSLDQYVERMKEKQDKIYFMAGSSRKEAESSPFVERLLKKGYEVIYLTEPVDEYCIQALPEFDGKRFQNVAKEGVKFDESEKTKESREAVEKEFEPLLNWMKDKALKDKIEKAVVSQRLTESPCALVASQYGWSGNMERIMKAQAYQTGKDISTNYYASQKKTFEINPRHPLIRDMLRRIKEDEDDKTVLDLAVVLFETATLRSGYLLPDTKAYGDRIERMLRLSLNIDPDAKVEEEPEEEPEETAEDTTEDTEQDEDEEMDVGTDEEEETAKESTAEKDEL
Endoplasmin, sequence (P41148 22-804 limits assumed): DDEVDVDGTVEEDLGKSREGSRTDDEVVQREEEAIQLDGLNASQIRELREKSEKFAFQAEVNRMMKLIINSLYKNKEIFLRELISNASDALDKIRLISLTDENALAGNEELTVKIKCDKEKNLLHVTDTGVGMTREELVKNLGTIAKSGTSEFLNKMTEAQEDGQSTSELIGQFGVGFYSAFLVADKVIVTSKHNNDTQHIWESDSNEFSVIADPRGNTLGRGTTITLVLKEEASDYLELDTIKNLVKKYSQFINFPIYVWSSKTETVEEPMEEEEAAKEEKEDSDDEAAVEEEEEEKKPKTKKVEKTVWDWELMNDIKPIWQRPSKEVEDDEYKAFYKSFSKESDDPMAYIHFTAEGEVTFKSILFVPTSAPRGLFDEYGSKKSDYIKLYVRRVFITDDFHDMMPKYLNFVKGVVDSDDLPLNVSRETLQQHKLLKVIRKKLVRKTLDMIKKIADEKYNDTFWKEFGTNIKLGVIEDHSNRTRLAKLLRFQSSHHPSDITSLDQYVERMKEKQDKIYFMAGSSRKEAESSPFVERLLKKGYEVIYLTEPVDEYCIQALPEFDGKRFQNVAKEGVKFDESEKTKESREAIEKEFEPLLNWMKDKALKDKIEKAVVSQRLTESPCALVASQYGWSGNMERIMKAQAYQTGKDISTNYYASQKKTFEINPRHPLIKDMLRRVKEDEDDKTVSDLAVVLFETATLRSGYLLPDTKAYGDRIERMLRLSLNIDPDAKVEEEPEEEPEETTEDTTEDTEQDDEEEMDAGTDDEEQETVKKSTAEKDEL

Row | pKd (Endoplasmin) | SMILES | inhibition [1] | Ratio (Nucleic Acid) | inhibition (RAW264.7) | Ratio IC50 (Homo sapiens [2]) | Activity (Mus musculus) | Kp at 24 h [3] | concentration at 2 h [4] | inhibition [5] | inhibition [6] | bioavailability [7] | concentration at 2 h [8] | inhibition [9] | inhibition [10] | Ratio IC50 (Homo sapiens [11]) | pKd [12]
1 | – | CC(C)NCCCn1c(Sc2cc(Cl)cc(Cl)c2)nc2c(N)ncnc21 | inactive | 100 | inactive | 33 | Non-toxic | 200 | 100 µM | Active | Dose-dependent effect | 80% | 850 µM | Dose-dependent effect | Dose-dependent effect | > 100 | –
2 | 6.28 | COC(=O)c1c(O)cc(O)c(Cl)c1CCC(=O)NC1=CC(=O)C(OC)=CC1=O | – | – | – | – | – | – | – | – | – | – | – | – | – | – | 6.06
